This is a sample that favours compounds with a hit; in the whole collection about 1.7% have one here.
TPT1 inh – Candida albicans TPT1 enzyme inhibitors, primary screen, biochemical, fluorescence polarization. recombinant caTPT1, FP RNA substrate dephosphorylation. tRNA 2'-phosphotransferase TPT1 (Candida albicans SC5314). inhibition, % at 5 µM. 300,000 tested, 0.81% active. AID 1962, 2009;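 active = inhibition above the mean of all tested compounds plus 3 SD, set per screening campaign, cut at about 24% in these data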;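 note: plate controls were DMSO alone for no effect and ferristatin control at 100 nM for full effect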
Rpn11 inh – Rpn11 (PSMD14) deubiquitinase inhibitors, primary screen, biochemical, fluorescence polarization, uHTS. 26S proteasome non-ATPase regulatory subunit 14 (Homo sapiens), O00487. human 26S proteasome, Ub4-pepOG fluorescence polarization; 20S core pre-blocked with epoxomicin. inhibition, % at 20 µM. 360,000 tested, 0.59% active. AID 588493, 2011;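 active = inhibition at 20 µM, scaled to each plate's controls, above about 33%, limit read from the data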
Target sequence (O00487 whole entry, looked up): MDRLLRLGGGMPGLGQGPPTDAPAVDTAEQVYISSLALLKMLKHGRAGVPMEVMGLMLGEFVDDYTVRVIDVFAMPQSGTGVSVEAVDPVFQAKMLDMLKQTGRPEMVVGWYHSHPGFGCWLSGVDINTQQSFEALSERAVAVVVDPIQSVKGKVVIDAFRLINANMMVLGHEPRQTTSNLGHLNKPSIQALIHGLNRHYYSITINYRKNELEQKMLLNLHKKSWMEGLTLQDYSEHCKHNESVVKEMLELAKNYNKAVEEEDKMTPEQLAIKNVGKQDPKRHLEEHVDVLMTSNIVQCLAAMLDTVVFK
CSN deneddyl inh – inhibitors of CSN-mediated cullin deneddylation, primary screen, biochemical, fluorescence polarization, uHTS; Purified CSN, SCF-Nedd8-OG deneddylation; inhibition, % at 12.5 µM; 360,000 tested, 0.38% active;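 active = pattern-corrected inhibition above about 35%, with an unprinted fluorescence ratio check between 0.5 and 1.5, limit read from the data, passing the limit was not always enough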;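 note: 0% = enzyme with substrate and 100% = substrate without enzyme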
Target sequence (Q92905 whole entry, looked up, one chain of several): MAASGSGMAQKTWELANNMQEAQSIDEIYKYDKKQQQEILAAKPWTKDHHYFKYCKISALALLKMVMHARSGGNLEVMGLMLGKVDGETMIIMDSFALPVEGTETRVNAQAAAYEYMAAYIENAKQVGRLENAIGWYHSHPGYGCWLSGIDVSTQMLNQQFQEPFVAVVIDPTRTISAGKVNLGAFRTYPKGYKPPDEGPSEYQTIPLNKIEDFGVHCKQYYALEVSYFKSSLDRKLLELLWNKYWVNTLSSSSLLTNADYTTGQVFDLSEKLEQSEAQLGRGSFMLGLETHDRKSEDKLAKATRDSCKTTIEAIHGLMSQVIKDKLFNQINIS
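Assay system: Purified human Csn5 enzyme expressed in HEK293T cells | Amount: Enzyme 0.24 nM | Measured by: Fluorescence polarization readout | Medium: Tris/NaCl/DTT buffer, pH 7.5 | Compound dosing: One concentration, 12.5 µM, 0.25% DMSO | Times: 90 min incubation of compound, enzyme and substrate at room temperature | Control set: no-enzyme wells high, enzyme-with-substrate wells low | Read-out: % inhibition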
IDE act – human IDE activators in live cells, primary screen, fluorescence polarization, HEK cells, FAbeta-B substrate | FAbeta-B cleavage; 0% vehicle, 100% cell-free pure enzyme wells | activation, % at 5.96 µM | 340,000 tested, 0.073% active | AID 493087, 2011;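 active = activation above the mean of all tested compounds plus 3 SD, set per screening campaign, cut at about 17% in these data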
HNF4A DNA FP – change in binding of human HNF4A to DNA, primary screen, biochemical, fluorescence polarization, FITC-DNA. 1 h. 360,000 tested, 0.3% active. activity change, % at 10 µM. AID 1224865, 2016. Hepatocyte nuclear factor 4-alpha (Homo sapiens), P41235; in the data active = activity change above about 30%, passing the limit was not always enough
IDE inh – human IDE inhibitors in live cells, primary screen, fluorescence polarization, HEK cells, FAbetaB substrate; inhibition, % at 5.59 µM; Insulin-degrading enzyme (Homo sapiens), P14735; 320,000 tested, 0.41% active; FAbetaB cleavage;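 active = percent inhibition above the average of all tested compounds plus 3 SD, set per screening campaign, cut at about 16% in these data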;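 note: IDE supplied by intact live HEK cells; FP after avidin binding of uncleaved biotin substrate so inhibition keeps polarization high; 0% = DMSO wells and 100% = 60 µM reference IDE inhibitor Ii1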
Active calls of the source: *; · = not tested or not shown.

SMILES | TPT1 inh | Rpn11 inh | CSN deneddyl inh | IDE act | HNF4A DNA FP | IDE inh
CCn1c(COc2ccc(C)cc2)nnc1SCC(=O)C(C)(C)C | -7 | 1 | 3 | -5 | 1 | 2
COc1ccc(-c2cc(C#N)nc(N3CCNCC3)n2)cc1 | -3 | 11 | 3 | 2 | 43* | 1
Fc1ccc(C2=NN(c3ccccc3)C(c3ccco3)C2)cc1 (stereo not given) | -1 | 4 | 11 | 3 | 3 | 3
COCCNC(=S)N1CCN(c2nc(-c3ccc(F)cc3)cs2)CC1 | -2 | -4 | -1 | -9 | -2 | 14
O=C1NC[C@H](CC2CCCCC2)N(CCc2cccc3ccccc23)C1=O | · | · | 60* | · | 13 | ·
O=[N+]([O-])c1ccc(NN=Cc2cccc3ccccc23)nc1 | · | · | 23 | 3 | 35* | ·
COc1cc(C(C)=O)ccc1OCC(O)CN1CCN(c2c(C)cccc2C)CC1 (stereo not given) | 6 | -3 | -3 | 6 | 45* | -5
CN(Cc1ccccc1)C(=O)c1csc(COCCO)n1 | · | -1 | 1 | · | 1 | ·
Cc1[nH]c(=O)[nH]c1C(=O)CCCCC(=O)O | -3 | -5 | -6 | 39* | 4 | -17
O=C1c2cccc3c([N+](=O)[O-])ccc(c23)C(=O)N1c1nccs1 | 18 | -40 | -6 | -6 | -29 | 23*
CCOC(=O)C1=C(C)N=c2s/c(=C\c3ccc(C(=O)O)cc3)c(=O)n2C1c1ccc(OC)cc1OC (stereo not given) | 1 | 6 | 7 | -1 | 1 | 5
O=C(NCc1cc(C(F)(F)F)ccc1Cl)c1cccc2c1C(=O)c1ccc(N3CCCCC3)cc1S2(=O)=O | · | · | 55* | 3 | 73 | 7
c1coc(-c2nnc3sc(Cc4cccs4)nn23)c1 | 3 | -19 | 35* | 3 | -8 | 2
CCOc1cc(/C=C2/C(=O)ON=C2C)ccc1O | 10 | 3 | 3 | -2 | -1 | 1
O=C(O)c1ccc2c(c1)C(=O)N(c1cccc(C(=O)/C=C/c3ccccc3)c1)C2=O | -1 | 8 | 45* | 5 | -4 | -2
Cc1cc(N2CCN(C(c3ccccc3)c3ccccc3)CC2)n2ncnc2n1 | 7 | 1 | 0 | 3 | 1 | -1
O=C(N/N=C/c1ccc2c(c1)OCO2)c1cc(-c2ccco2)nc2ccccc12 | · | -10 | 43* | 3 | -13 | ·
COC(=O)c1c(C)[nH]c(O)c1C=Nc1ccc(C(C)C)cc1 | 9 | 36 | 53* | 2 | 3 | 4
CCCCCCN1C[C@H](n2cc(-c3ccc(F)cc3)nn2)[C@@H](O)C[C@@H]1c1ccc(C)cc1 | · | -3 | 1 | · | -3 | ·
Cc1noc(/C=C/c2ccco2)c1S(=O)(=O)N1CCC(C(=O)N2c3ccccc3CC2C)CC1 (stereo not given) | 7 | 36 | 18 | 2 | 44* | -1
O=C(/C=C/c1ccc([N+](=O)[O-])cc1)N1CCN(S(=O)(=O)c2ccccc2)CC1 | · | -3 | 47* | -4 | 3 | -1
CCOc1ccc(CCN2C(=O)C(=O)N([C@@H](Cc3ccccc3)CN3CCC[C@H]3CN3C(=O)C(=O)NC[C@@H]3CC(C)C)C[C@@H]2Cc2ccc(O)cc2)cc1 | · | · | -2 | · | -3 | ·
CC1=NOC(=O)/C1=C/c1ccc(O)c(Cl)c1 | 3 | -2 | 1 | -2 | 3 | -2
CCOC(=O)[C@]12CCCC=C1N(CCC1=CCCCC1)C(=O)[C@H](CC(=O)NCCCN1CCCC1=O)C2 | · | · | 1 | · | 4 | ·
COc1ccccc1C(=O)NNC(=O)CCCN1C(=O)/C(=C/c2cccs2)SC1=S | -1 | · | 33 | 2 | 40* | -8
SMILES | TPT1 inh | Rpn11 inh | CSN deneddyl inh | IDE act | HNF4A DNA FP | IDE inh
COc1cccc(C(C(=O)NCc2ccccc2)N2CCN(C(=O)C3CCCO3)CC2)c1OC (stereo not given) | · | · | 1 | · | -1 | ·
COc1cccc(C2=Cc3ccc(F)cc3C(CC(C)=O)N2c2ccc(C#CC3(O)CCCCC3)cc2)c1 (stereo not given) | · | · | 8 | · | 4 | ·
COCCCn1c(=O)/c(=C\c2ccc(OC(F)F)c(OC)c2)s/c1=C(/C#N)C(N)=O | 8 | · | 68 | 16 | 51* | -2
Cc1ccc(-c2nc(Nc3cccc(C)c3)sc2CC(=O)O)cc1 | 11 | 24 | 19 | 2 | 5 | 4
CC(=O)NN1C(=O)/C(=C\c2ccc(C)cc2)SC1=S | -1 | -1 | -1 | -4 | 3 | -1
CN1CCCC(C)(C(=O)Nc2ccc3scnc3c2)C1 (stereo not given) | · | -1 | 5 | · | 4 | ·
CC1=C(C(=O)N(C)C)CC(CC(=O)NCCCN(C)C)C(=O)N1CCCN1CCCC1=O (stereo not given) | · | 6 | -2 | · | 3 | ·
CCN(CC)CCNC(=O)CN1C(=O)CSc2ccc(S(=O)(=O)N3CCOCC3)cc21 | · | 2 | 3 | · | -4 | ·
CN1CCC[C@@H]1CCNC(=O)c1cccc2c1C(=O)c1ccc(N3CCCC3)cc1S2(=O)=O | · | · | 27 | -7 | 63* | 2
CCCCCCCC1CC(CSc2ncn[nH]2)OC1=O (stereo not given) | -13 | -5 | 54* | 2 | 0 | 2
Cc1c(S(=O)(=O)N2CCCCC2)c(=O)n(C)c(=O)n1C | -5 | -11 | 64* | 5 | 5 | 8
Cc1cc(=O)oc2cc(NC(=O)COc3ccccc3[N+](=O)[O-])ccc12 | · | -2 | 71* | 4 | -2 | 2
CCCN1C(=O)/C(=C/c2ccc(C)o2)SC1=Nc1ccc(OC)cc1 | -2 | -1 | 8 | 5 | -1 | 8
Clc1ccc(-c2nnc3sc(-c4ccc(Br)o4)nn23)cc1 | -69 | -164 | -82 | 17 | -96 | -5
CCCCNC(=O)c1cc(-c2ccccc2)sc1N | · | · | 6 | · | 15 | ·
O=C1NC[C@@H](CCCCN2C[C@H](Cc3ccccc3)N(CC3CCCCC3)C(=O)C2=O)N(CC2CCCCC2)C1=O | · | · | 0 | · | -3 | ·
COC(=O)[C@@]1(Sc2ccc(C)cc2)CC(=O)N[C@@H]1c1ccc(C(F)(F)F)cc1 | · | · | 9 | · | -4 | ·
